This is one part of the list. Values without a mark were called inactive. Active and inactive are the calls of the source.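 Rule for the calls: active = inhibition of pump activity above 50%; inactive = the rest.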
molecular target: ATP-dependent translocase ABCB1 (Homo sapiens) (UniProt P08183); experiment: ABCB1 efflux pump inhibitors, confirmation, cell-based, single point, ABCG2 counter-screen (AID 1451); conditions: CCRF-Adr cells, JC-1 efflux, flow cytometry; at 6.6 µM; active compounds read high;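 note: 0% = DMSO and 100% = nicardipine full pump inhibition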
Method in brief: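 material = ABCB1-expressing CCRF-Adr cells | amount = 3 million cells per mL final in well | reagent = JC-1 substrate | compound dosing = single test-compound dose, 6.6 µM final | timing = 10 min exposure, 25 °C | measured by = flow cytometry, 530 nm emission | control set = nicardipine as high control, DMSO as low control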

Sequence of ATP-dependent translocase ABCB1 (Homo sapiens) (P08183 whole entry, looked up): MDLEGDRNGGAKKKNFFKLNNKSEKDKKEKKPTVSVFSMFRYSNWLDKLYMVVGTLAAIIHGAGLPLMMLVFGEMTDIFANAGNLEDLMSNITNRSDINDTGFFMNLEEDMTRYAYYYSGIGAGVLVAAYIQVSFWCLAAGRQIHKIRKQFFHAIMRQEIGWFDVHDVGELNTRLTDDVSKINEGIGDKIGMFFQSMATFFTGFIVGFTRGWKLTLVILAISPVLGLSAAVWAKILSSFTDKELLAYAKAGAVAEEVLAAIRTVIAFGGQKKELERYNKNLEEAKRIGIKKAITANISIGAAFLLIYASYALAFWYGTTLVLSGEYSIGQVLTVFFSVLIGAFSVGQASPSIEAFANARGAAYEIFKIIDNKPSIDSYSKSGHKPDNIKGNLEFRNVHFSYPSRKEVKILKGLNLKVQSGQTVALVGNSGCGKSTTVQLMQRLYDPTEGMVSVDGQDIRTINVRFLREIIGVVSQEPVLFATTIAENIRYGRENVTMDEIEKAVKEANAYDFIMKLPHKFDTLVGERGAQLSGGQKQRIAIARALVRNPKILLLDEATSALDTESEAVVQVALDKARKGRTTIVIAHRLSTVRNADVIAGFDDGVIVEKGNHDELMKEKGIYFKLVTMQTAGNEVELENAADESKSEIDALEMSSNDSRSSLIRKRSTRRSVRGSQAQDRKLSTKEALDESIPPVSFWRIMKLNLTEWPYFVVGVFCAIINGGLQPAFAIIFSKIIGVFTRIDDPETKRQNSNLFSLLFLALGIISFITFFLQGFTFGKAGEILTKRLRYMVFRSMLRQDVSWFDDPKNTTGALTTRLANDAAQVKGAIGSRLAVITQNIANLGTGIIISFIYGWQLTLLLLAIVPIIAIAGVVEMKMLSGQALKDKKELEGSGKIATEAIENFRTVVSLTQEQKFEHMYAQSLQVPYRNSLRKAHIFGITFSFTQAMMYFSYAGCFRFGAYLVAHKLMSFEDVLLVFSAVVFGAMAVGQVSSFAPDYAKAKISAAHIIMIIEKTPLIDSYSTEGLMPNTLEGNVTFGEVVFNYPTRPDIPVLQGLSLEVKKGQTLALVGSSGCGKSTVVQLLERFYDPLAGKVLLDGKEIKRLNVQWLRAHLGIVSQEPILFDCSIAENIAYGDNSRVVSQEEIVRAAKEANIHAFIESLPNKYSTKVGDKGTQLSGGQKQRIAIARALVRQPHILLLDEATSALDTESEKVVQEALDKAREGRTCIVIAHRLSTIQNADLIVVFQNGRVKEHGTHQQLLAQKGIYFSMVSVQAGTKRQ

| SMILES | inhibition |
| --- | --- |
| Cc1c(CCOC(=O)CC23CC4CC(CC(C)(C4)C2)C3)sc[n+]1Cc1ccc([N+](=O)[O-])cc1 | 0.26% |
| C=CCn1c(SCCOc2ccc(OC)cc2)nnc1C(NC(=O)c1ccc(OC)cc1)C(C)C (stereo not drawn) | 23.6% |
| C/C(=N\Nc1ncc(Cl)cc1Cl)c1ccc(S(=O)(=O)NCc2ccco2)cc1 | 1.61% |
| CCN1/C(=C/c2ccc3ccc(C)cc3[n+]2CC)Sc2ccccc21 | -9.15% |
| CCOC(=O)c1sc(NC(=O)CSc2nnc(-c3ccco3)o2)c(C(=O)OCC)c1C | 15.2% |
| Cc1cccc2cc(CN(Cc3cccs3)C(c3nnnn3C3CCCC3)C(C)C)c(=O)[nH]c12 (stereo not drawn) | 61.6% (active) |
| Cc1ccc(OCC(O)CN2CCN(CC(O)COc3ccc(C)cc3Cl)CC2)c(Cl)c1 (stereo not drawn) | 17.1% |
| COc1ccc(C)cc1NC(=O)C(Sc1ccccc1)c1ccccc1 (stereo not drawn) | 3.76% |
| Cc1ccc(-n2c(SCC(=O)Nc3ncc(Cl)cc3Cl)nc3ccccc32)cc1 | 41.2% |
| O=C(Cc1c[nH]c2ccccc12)N/N=C/c1cccc(F)c1 | -0.99% |
| COc1ccc(-n2c(C)cc(C(=O)COC(=O)c3cc(OC)c(OC)cc3NC(=O)c3cccs3)c2C)cc1 | 3% |
| CCOCC(=O)Nc1sc2c(c1C(=O)OCC)CCCC2 | 2.32% |
| COc1cccc(NC(=O)c2ccc(Cn3cc([N+](=O)[O-])cn3)o2)c1 | -0.63% |
